Measured values from publication PMC4338581 (Bioorganic & medicinal chemistry letters, 2014).
Like-named read-outs stand apart in the source and are kept apart here. Marks after values point to notes of the source that are not given here.

Assays:
[1] = molecular target: MMP-7; details: ref [37]; cited from earlier work
[2] = system: HT-1080 xenografts; details: ref [19], cited from earlier work
[3] = system: albumin; details: ref [26]; cited from earlier work
[4] = molecular target: T1, MMP-2 (Homo sapiens, UniProt P08253); details: ref [23]; cited from earlier work
T1 sequence (P08253 110-660): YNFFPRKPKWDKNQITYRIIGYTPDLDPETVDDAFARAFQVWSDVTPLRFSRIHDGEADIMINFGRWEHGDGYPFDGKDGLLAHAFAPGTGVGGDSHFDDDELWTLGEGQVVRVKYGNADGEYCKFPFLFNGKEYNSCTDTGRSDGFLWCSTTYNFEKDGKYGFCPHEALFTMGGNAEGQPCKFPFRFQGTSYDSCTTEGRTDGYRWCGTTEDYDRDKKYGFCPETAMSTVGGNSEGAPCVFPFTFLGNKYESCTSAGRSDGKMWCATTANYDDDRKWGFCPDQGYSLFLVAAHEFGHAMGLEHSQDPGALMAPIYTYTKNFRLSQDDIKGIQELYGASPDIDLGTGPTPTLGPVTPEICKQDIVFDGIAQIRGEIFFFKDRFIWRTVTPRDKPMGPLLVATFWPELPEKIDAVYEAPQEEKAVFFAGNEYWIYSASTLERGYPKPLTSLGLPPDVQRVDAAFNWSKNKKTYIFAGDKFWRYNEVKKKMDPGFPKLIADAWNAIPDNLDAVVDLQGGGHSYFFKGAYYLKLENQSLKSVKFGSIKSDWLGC

[5] = molecular target: T2, MMP-9 (Homo sapiens, UniProt P14780); details: ref [23]; cited from earlier work
T2 sequence (P14780 94-707): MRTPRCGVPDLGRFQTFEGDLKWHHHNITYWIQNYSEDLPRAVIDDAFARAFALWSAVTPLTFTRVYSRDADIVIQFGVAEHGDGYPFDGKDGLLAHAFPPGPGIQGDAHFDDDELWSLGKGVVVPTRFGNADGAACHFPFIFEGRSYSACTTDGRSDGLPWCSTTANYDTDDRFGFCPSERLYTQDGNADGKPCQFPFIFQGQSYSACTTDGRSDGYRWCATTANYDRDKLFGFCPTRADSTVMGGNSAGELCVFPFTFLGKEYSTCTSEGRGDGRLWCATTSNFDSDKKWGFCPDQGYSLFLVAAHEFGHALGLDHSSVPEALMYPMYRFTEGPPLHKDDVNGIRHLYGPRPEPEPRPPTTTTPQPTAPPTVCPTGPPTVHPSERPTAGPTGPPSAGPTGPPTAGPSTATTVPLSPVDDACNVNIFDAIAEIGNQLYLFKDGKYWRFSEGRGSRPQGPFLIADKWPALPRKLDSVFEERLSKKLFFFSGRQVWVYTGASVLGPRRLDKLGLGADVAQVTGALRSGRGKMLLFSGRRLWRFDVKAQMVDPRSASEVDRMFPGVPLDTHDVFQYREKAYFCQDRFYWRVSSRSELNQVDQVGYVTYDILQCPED

[6] = ref [23]; cited from earlier work
[7] = system: gelatinases (MMP-2 and MMP-9) versus other MMP family members; details: ref [23], [24]; cited from earlier work
[8] = molecular target: T1, MMP-2; assay: Enzyme kinetics; assay type: biochemical; details: λexcitation = 780 nm, λemission = 810 nm; for kcat: Michaelis-Menten; for Km: ± standard error of the mean
[9] = molecular target: T2, MMP-9; assay: Enzyme kinetics; assay type: biochemical; details: λexcitation = 780 nm, λemission = 810 nm; for kcat: Michaelis-Menten; for Km: ± standard error of the mean
[10] = Fluorescence quenching efficiency, intact vs completely hydrolyzed; assay type: physicochemical; details: from variable temperature absorbance spectra and variable temperature fluorescence melting curves
[11] = Triple-helix melting temperature; assay type: physicochemical; details: from fluorescence melting curves; Table 1
[12] = Variable temperature absorbance spectra; assay type: physicochemical; details: room temperature, PBS
Procedure, shortened: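 Dye-labelled triple-helical peptide conjugates in PBS; absorbance spectra recorded across a range of temperatures. Quenching efficiency was derived from these spectra together with variable-temperature fluorescence melting curves.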

[13] = system: gelatinases (MMP-2 and MMP-9) versus other MMP family members; assay: Substrate selectivity for gelatinases within the MMP family; assay type: biochemical; details: authors' summary statement
[14] = system: HT-1080 xenografted tumors (gelatinase activity); assay: FMT imaging of mice bearing HT-1080 fibrosarcoma xenografts; details: 2 nmol i.v.

In the case of `CC1(C)SCCN(S(=O)(=O)c2ccc(Oc3ccncc3)cc2)[C@H]1C(=O)NO` [Prinomastat, reference compound], the Ki [1] is given as 54 nM and the “reduction of tumor-associated fluorescence on co-administration” value ([2]; with MMPSense, HT-1080 xenografts) is given as 2.5 fold.

In the case of `CC1(C)C(/C=C/C=C/C=C/C=C2/N(CCC(=O)O)c3ccc4ccccc4c3C2(C)C)=[N+](CCC(=O)O)c2ccc3ccccc3c21.[Br-]` [cypate], the “binding affinity to albumin” value [3] is listed as “good binding affinity”.

For “(GPO)5GPK(Mca)GPPG~VVGEK(Dnp)GEN(GPO)5-NH2 [fTHP]”, the Km [4] is listed as 4.4 µM, the kcat [4] is listed as 0.061 s⁻¹ and the kcat/KM [4] is listed as 14 × 10^3 s^−1M^−1. The Km [5] was 8.1 µM, the kcat [5] was 0.044 s⁻¹ and the kcat/KM [5] was 5.4 × 10^3 s^−1M^−1. The TM [6] was 45.0 °C and the “kcat/KM for gelatinases relative to other MMP family members” value [7] was “more than 10 fold”.

In the case of “(GPO)5GPKGPPG~VVGEK(PEG2-cypate)GEQ(GPO)5 [cypate3-(PEG)2-THP]”, the kcat/KM [8] is reported as 9100 M⁻¹ s⁻¹, the kcat [8] is reported as 0.099 s⁻¹ and the kcat/KM ([8]; Table 1) is reported as 9.1 × 10^3 s^−1M^−1. It also gave a Km [8] of 10.9 µM, a kcat/KM [9] of 9100 M⁻¹ s⁻¹ and a kcat [9] of 0.202 s⁻¹. For the same compound, the kcat/KM ([9]; Table 1) was 9.1 × 10^3 s^−1M^−1, the Km [9] was 22.2 µM and the “quenching efficiency, comparison with and without PEG spacer” value [10] was “similar”. The TM [11] was 45.5^b °C.

For “(GPO)5GPKGPPG~VVGEK(cypate)GEQ(GPO)5 [cypate3-THP]”, the kcat/KM [8] was 6800 M⁻¹ s⁻¹, the kcat [8] was 0.056 s⁻¹ and the kcat/KM ([8]; Table 1) was 6.8 × 10^3 s^−1M^−1. The Km [8] was 8.19 µM, the kcat/KM [9] was 6400 M⁻¹ s⁻¹ and the kcat [9] was 0.142 s⁻¹. The kcat/KM ([9]; Table 1) was 6.4 × 10^3 s^−1M^−1, the Km [9] was 22.3 µM and the “quenching efficiency, comparison with and without PEG spacer” value [10] was “similar”. The TM [11] was 50.5^b °C, the “additional absorption peak (aggregate)” value [12] was 710 nm and the main absorption peak [12] was 780 nm. The aggregation ([12]; 300 nM, up to 1.5 μM) was “significant intramolecular H-aggregation”, the selectivity of hydrolysis [13] was “efficiently hydrolyzed selectively by MMP-2 and -9” and the “average tumor to background ratio” value ([14]; 4 hours post-injection, n = 3) was 10.2. The clearance of fluorescence ([14]; after 24 h) was “slowly cleared from most tissues after 24 h”, the “time of peak normalized fluorescence intensity” value ([14]; post-injection, n = 3) was 4 h and the “fluorescence enhancement within the tumor” value ([14]; abstract) was “significant fluorescence enhancement within the tumor”. For the same compound, the “normalized tumor fluorescence intensity” value ([14]; pmol cypate/mm^3 tumor volume, 1 hour post-injection, n = 3) was “relatively low”.

In the case of PLGVR [MMPSense], the “visualization of HT-1080 xenografts” value ([2]; NIR reflectance imaging) is given as “enabled the visualization of the HT-1080 xenografts”.
